Measured values as given in ChEMBL document CHEMBL1121886, “Synthesis and antineoplastic activity of mitosene analogues of the mitomycins” (J Med Chem, 1981).

How the values were obtained:
[1] = tested on: P388; assay: (Percentage) Maximum effect on life span of mice against P388 murine leukemia when compared with control; assay type: functional, Mus musculus
Summary of the method: (§1)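 CDF₁ female mice were implanted with 10⁶ P388 ascites cells and dosed on day 1 only, six mice per dose. There were 10 saline-injected controls, plus a six-mouse mitomycin C group per dose in each experiment. % T/C = median survival treated/control × 100 at optimal dose; MED is the dose giving % T/C 125; TR = optimal dose/MED.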

[2] = tested on: P388; assay: (Percentage) Maximum effect on life span of control group of mice for mytomycin C at its optimal dose; assay type: functional, Mus musculus; summary of the method: as §1
[3] = tested on: P388; assay: Optimal dose effective against P388 murine leukemia in mice; assay type: functional, Mus musculus
Summary of the method: (§2)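 P388 ascites cells (10⁶) were implanted in CDF₁ female mice. Six mice per dose were dosed on day 1 only; 10 controls received saline, and mitomycin C reference groups had six mice per dose. %T/C = MST treated/control × 100. The optimal dose gave the maximum %T/C. MED is the dose giving %T/C 125. TR = optimal dose/MED.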

[4] = tested on: P388; assay: Minimum effective dose (MED) against P388 murine leukemia in mice; assay type: functional; details: Mus musculus, read-out: MED; summary of the method: as §2
[5] = (§3) Therapeutic ratio of optimal dose to minimum effective dose(MED); assay type: ADME; details: mouse; summary of the method: as §2
[6] = tested on: L1210; assay: Average change in weight between treated and control groups at 24 mg/kg in mice infected with L1210 leukemia cells; assay type: functional, Mus musculus
Summary of the method: (§4)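 BDF₁ female mice received 10⁶ L1210 ascites cells, then a single injection on day 1 in distilled water containing Tween 80, six mice per dose. The control group had 36 mice. Median survival time is in days; % T/C = MST treated/MST control × 100, with 125 taken as significant. Weight change is the average weight difference between treated and control groups.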

[7] = tested on: L1210; assay: (§5) Average change in weight between treated and control groups at 3 mg/kg in mice infected with L1210 leukemia cells; assay type: functional, Mus musculus; summary of the method: as §4
[8] = tested on: L1210; assay: Median survival time against L1210 murine leukemia at 24 mg/kg in mice when compared with control; assay type: functional, Mus musculus; summary of the method: as §4
[9] = tested on: L1210; assay: Average change in weight between treated and control groups at 6 mg/kg in mice infected with L1210 leukemia cells; assay type: functional, Mus musculus
Summary of the method: (§6)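 L1210 ascites cells (10⁶) were implanted into BDF₁ female mice. Six mice per dose received a single injection on day 1 in distilled water containing Tween 80; the control group had 36 mice. Survivors were counted on days 5 and 30. %T/C = MST (days) treated/control × 100, with 125 as significant. Weight change is the average weight difference between treated and control groups.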

[10] = tested on: L1210; assay: Median survival time against L1210 murine leukemia at 3 mg/kg in mice when compared with control; assay type: functional, Mus musculus; summary of the method: as §4
[11] = tested on: L1210; assay: Median survival time against L1210 murine leukemia at 1.5 mg/kg in mice when compared with control; assay type: functional, Mus musculus; summary of the method: as §4
[12] = tested on: L1210; assay: Median survival time against L1210 murine leukemia at 12 mg/kg in mice when compared with control; assay type: functional, Mus musculus; summary of the method: as §4
[13] = tested on: L1210; assay: Median survival time against L1210 murine leukemia at 6 mg/kg in mice when compared with control; assay type: functional, Mus musculus; summary of the method: as §4
[14] = tested on: L1210; assay: (§7) Average change in weight between treated and control groups at 12 mg/kg in mice infected with L1210 leukemia cells; assay type: functional, Mus musculus; summary of the method: as §4
[15] = tested on: L1210; assay: Average change in weight between treated and control groups at 1.5 mg/kg in mice infected with L1210 leukemia cells; assay type: functional, Mus musculus; summary of the method: as §6
[16] = as §3; assay type: ADME; details: mouse, p388; summary of the method: as §1
[17] = as §7; assay type: functional, Mus musculus; summary of the method: as §6
[18] = tested on: L1210; assay: Median survival time against L1210 murine leukemia at 24 mg/kg in mice when compared with control; Toxic; assay type: functional, organism-based; design: dose 24 mg/kg; details: Mus musculus; summary of the method: as §6
[19] = tested on: L1210; assay: as §5; assay type: functional, Mus musculus; summary of the method: as §6; remark: listed apart in the source

COC1=C(C)C(=O)c2c(c(COC(N)=O)c3n2CCC3OC(C)=O)C1=O (centres undefined)
T/C [1]: 165% | T/C [2]: 229% | Dose [3]: 6.4 mg/kg | minimal effective dose [4]: 0.8 mg/kg | selectivity ratio [5]: 8

COC1=C(C)C(=O)c2c(c(COC(N)=O)c3n2CC/C3=N\O)C1=O
T/C [1]: 150% | T/C [2]: 181% | Dose [3]: 6.4 mg/kg | minimal effective dose [4]: 1.6 mg/kg | selectivity ratio [5]: 4

CC1=C(N2CC2)C(=O)c2c(COC(N)=O)c3n(c2C1=O)CCC3OC(N)=O (centres undefined)
Average weight change [6]: -3.2 g | Average weight change [7]: -1.1 g | T/C [1]: 144% | T/C [8]: 138% | T/C [2]: 183% | Average weight change [9]: -1.6 g | Dose [3]: 51.2 mg/kg | minimal effective dose [4]: 0.8 mg/kg | T/C [10]: 112% | T/C [11]: 108% | T/C [12]: 134% | selectivity ratio [5]: 64 | T/C [13]: 114% | Average weight change [14]: -2.4 g | Average weight change [15]: -0.6 g

COC(=O)OC1CCn2c3c(c(COC(N)=O)c21)C(=O)C(OC)=C(C)C3=O (centres undefined)
T/C [1]: 150% | T/C [2]: 244% | Dose [3]: 3.2 mg/kg | minimal effective dose [4]: 1.6 mg/kg | selectivity ratio [5]: 2

COc1c(C)c(O)c2c(c1O)c(COC(N)=O)c1n2C[C@@H]2[C@H]1N2C (some centres undefined)
T/C [1]: 213% | T/C [2]: 181% | Dose [3]: 12.8 mg/kg | minimal effective dose [4]: 0.8 mg/kg | selectivity ratio [5]: 16

CC(=O)OC1CCn2c3c(c(COC(N)=O)c21)C(=O)C(N1CC1)=C(C)C3=O (centres undefined)
T/C [1]: 122% | T/C [2]: 224% | Dose [3]: 6.4 mg/kg

CNC(=O)OC1CCn2c3c(c(COC(N)=O)c21)C(=O)C(OC)=C(C)C3=O (centres undefined)
T/C [1]: 167% | T/C [2]: 228% | Dose [3]: 6.4 mg/kg | minimal effective dose [4]: 1.6 mg/kg

CNC(=O)OC1CCn2c3c(c(CCl)c21)C(=O)C(OC)=C(C)C3=O (centres undefined)
T/C [1]: 139% | T/C [2]: 222% | Dose [3]: 12.8 mg/kg | minimal effective dose [4]: 12.8 mg/kg | selectivity ratio [5]: 1

COC1=C(C)C(=O)c2c(c(COC(N)=O)c3n2CCC3O)C1=O (centres undefined)
T/C [1]: 113% | T/C [2]: 181% | Dose [3]: 6.4 mg/kg

COC1=C(C)C(=O)c2c(c(COC(N)=O)c3n2CCC3OC(=O)c2cccnc2)C1=O (centres undefined)
T/C [1]: 128% | T/C [2]: 211% | Dose [3]: 6.4 mg/kg | minimal effective dose [4]: 6.4 mg/kg | selectivity ratio [5]: 1

COC1=C(C)C(=O)c2c(c(COC(N)=O)c3n2CCC3)C1=O
T/C [1]: 128% | T/C [2]: 183% | selectivity ratio [16]: 1 | Dose [3]: 51.2 mg/kg | minimal effective dose [4]: 51.2 mg/kg

CO[C@@]12[C@H](COC(N)=O)C3=C(C(=O)C(C)=C(N)C3=O)N1C[C@@H]1N[C@@H]12 [MITOMYCIN]
Average weight change [7]: -2.4 g | Average weight change [9]: -3.6 g | T/C [10]: 122% | T/C [11]: 108% | T/C [12]: 110% | Average weight change [17]: -5.5 g | T/C [13]: 124% | Average weight change [15]: -1.2 g

COC1=C(C)C(=O)c2c(c(COC(N)=O)c3n2CCC3OC(=O)CCl)C1=O (centres undefined)
T/C [1]: 111% | T/C [2]: 224% | Dose [3]: 6.4 mg/kg

COC1=C(C)C(=O)c2c(c(COC(N)=O)c3n2CCC3OC(N)=O)C1=O (centres undefined)
Average weight change [6]: -5.1 g | T/C [1]: 163% | T/C [2]: 238% | Average weight change [9]: -1.7 g | Dose [3]: 6.4 mg/kg | minimal effective dose [4]: 0.4 mg/kg | T/C [18]: Toxic | T/C [10]: 118% | T/C [11]: 114% | T/C [12]: 122% | selectivity ratio [5]: 16 | T/C [13]: 116% | Average weight change [19]: -3.2 g | Average weight change [14]: -3.4 g | Average weight change [15]: -1.4 g

COC1=C(C)C(=O)c2c(c(COC(N)=O)c3n2CCC3OC(=O)C(C)(C)C)C1=O (centres undefined)
T/C [1]: 117% | T/C [2]: 183% | Dose [3]: 51.2 mg/kg
